Results published in ChEMBL document CHEMBL2176879, “Identification of HIV-1 inhibitors targeting the nucleocapsid protein” (J Med Chem, 2012).
Activity calls are given as the source filed them.

Key:
SUP-T1 [1] = assay: Cytotoxicity against human SupT1 cells at 10 uM after 7 days by Trypan Blue dye exclusion analysis; format: cell-based; details: sup-t1, 168 h
[2] = tested on: Human immunodeficiency virus 1; assay: Antiviral activity against HIV1 NL4-3 infected in human HeLa cells assessed as drecrease of p24 antigen level after 2 days by CFAR; format: functional, organism-based; details: Human immunodeficiency virus 1, NL4-3, HeLa, 48 h
How it was run: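 2×10^5 HeLa cells in Opti-MEM given increasing compound concentrations (1 % DMSO controls); after 2 days transiently transfected with 1 μg pNL4-3 plasmid by lipofection. Virus production quantified as p24, expressed relative to DMSO controls; three independent transfections, mean ± s.d.; EC50 derived.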

[3] = tested on: Human immunodeficiency virus 1; assay: Binding affinity to HIV1 Gag protein assessed as change in melting temperature using SYPRO orange by differential scanning fluorimetry analysis
How it was run: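 5 μM GST-Gag incubated with 5X SYPRO Orange and 5 μM compound in 5 mM HEPES pH 7.5, 150 mM NaCl; heated 35–94 °C at 1 °C/min. Tm from Boltzmann sigmoid fit; ΔTm of 2 °C taken as hit threshold.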

SUP-T1 [4] = assay: Cytotoxicity against human SupT1 cells at 0.1 to 1 uM after 7 days by Trypan Blue dye exclusion analysis; format: cell-based; details: sup-t1, 168 h
[5] = tested on: Human immunodeficiency virus 1; assay: Displacement of FAM-labeled SL-2 from HIV1 NL4-3 N-terminal GST-tagged nucleocapsid protein-FAM-labeled SL-2 complex expressed in Escherichia coli BL21DE3 by EMSA analysis
How it was run: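 Pre-formed complex of GST-p2-NC with fluorescein-labeled SL-2 DNA (15 μM protein, 0.5 μM DNA in PBS, 10 nM ZnCl2) incubated with compound, resolved by native PAGE; free/bound probe quantified by fluorescence gel scanning.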

[6] = tested on: Human immunodeficiency virus 1; assay: Binding affinity to HIV1 NL4-3 N-terminal GST-tagged nucleocapsid protein expressed in Escherichia coli BL21DE3 by resonant waveguide grating-based SRU BIND assay
How it was run: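 GST-p2-NC (NL4-3, E. coli BL21DE3(pLysS), GSH-purified) immobilized at 5 μM on aldehyde-activated optical biosensor; compounds added at 25 μM in PBS, 1 % DMSO; peak wavelength shift followed over time at room temperature; stoichiometry from expected PWV using ligand/receptor MW ratio and target activity.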

[7] = Inhibition of HIV1 NL4-3 N-terminal GST-tagged nucleocapsid protein interaction to FAM-labeled SL-2 DNA expressed in Escherichia coli BL21DE3 by fluorescence polarisation assay; design: species or system Human immunodeficiency virus 1
[8] = tested on: Human immunodeficiency virus 1; assay: Antiviral activity against HIV1 LAI infected in human CD4+ T cells assessed as reduction of p24 positive T cells at 200 nM treated 3 days before infection measured after 9 days by flow cytometry analysis; format: functional; details: Human immunodeficiency virus 1, LAI, T-cell
SUP-T1 [9] = assay: Cytotoxicity against human SupT1 cells at 0.1 uM after 7 days by Trypan Blue dye exclusion analysis; format: cell-based; details: sup-t1, 168 h
How it was run: (§1)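 SupT1 T cells in RPMI1640 with 10 % FBS, 2 mM L-glutamine, 0.1 mM NEAA, 1 mM sodium pyruvate, penicillin/streptomycin, at 37 °C and 5 % CO2. Compounds were dissolved in DMSO and incubated with the cells for several days. Viability was read as dead vs. viable cells by Trypan Blue dye exclusion, counted under a microscope.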

SUP-T1 [10] = assay: Cytotoxicity against human SupT1 cells at 1 uM by Trypan Blue dye exclusion analysis; format: cell-based; details: sup-t1, 1 µM; how it was run: as §1
SUP-T1 [11] = assay: Cytotoxicity against human SupT1 cells at 30 uM after 6 days by Trypan Blue dye exclusion analysis; format: cell-based; details: sup-t1, 144 h; how it was run: as §1

SMILES | Activity (SUP-T1 [1]) [%] | EC50 [2] [nM] | ΔTm [3] [°C] | Activity (SUP-T1 [4]) [%] | Activity [5] | Activity [6] | Ki [7] [nM] | inhibition at 0.2 µM [8] [%] | Activity (SUP-T1 [9]) [%] | Activity (SUP-T1 [10]) [%] | Activity (SUP-T1 [11]) [%]
CCOc1ccc(/C=C(\C)[N+](=O)[O-])cc1OC | > 90 | 320 | 2.2 | < 3 | Active | Active | 14 | 50 | 0 | – | –
C/C(=C\c1ccc2c(c1)OCO2)[N+](=O)[O-] | > 90 | – | 3.4 | – | Active | Active | 22 | 18 | 0 | > 70 | –
O=C1NC(=S)S/C1=C\c1cc([N+](=O)[O-])ccc1Sc1ccc(C(F)(F)F)cn1 | > 90 | – | 2.4 | – | Active | Active | 73 | 0 | 0 | > 70 | –
COc1cccc(/C=C2\SC(=S)C(N)C2=O)c1OC (configuration not stated) | – | 3500 | 4.8 | < 3 | Active | Active | 18 | 43 | 0 | – | > 70
O=C1ON=C(c2ccccc2)/C1=C/c1ccc2c(c1)OCO2 | > 90 | – | 6.3 | – | Active | Active | 20 | 33 | 0 | > 70 | –
